In assay [1] the target is T1, Human immunodeficiency virus type 1 integrase (Human immunodeficiency virus 1, UniProt Q7ZJM1). As to the kind of experiment: Inhibition of strand transfer activity of HIV-1 integrase. Summed up: (§1)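 Recombinant HIV-1 integrase (200 nM final) preincubated with inhibitor 30 min at 30 °C in buffer (pH 7.2 MOPS, 7.5 mM MnCl2, 10% DMSO, 50 mM NaCl, BSA, reducing agents, glycerol). Then 20 nM 5′-32P-labeled linear oligonucleotide substrate added, reaction run 1 h more. Products resolved on denaturing 20% polyacrylamide/urea gel. IC50 read from plot of concentration versus percent inhibition.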

Assay [2] concerns the target T1, Human immunodeficiency virus type 1 integrase. The assay is described as follows: Inhibition of 3'- processing activity of HIV-1 integrase. In outline: as §1

T1 sequence (Q7ZJM1 whole entry): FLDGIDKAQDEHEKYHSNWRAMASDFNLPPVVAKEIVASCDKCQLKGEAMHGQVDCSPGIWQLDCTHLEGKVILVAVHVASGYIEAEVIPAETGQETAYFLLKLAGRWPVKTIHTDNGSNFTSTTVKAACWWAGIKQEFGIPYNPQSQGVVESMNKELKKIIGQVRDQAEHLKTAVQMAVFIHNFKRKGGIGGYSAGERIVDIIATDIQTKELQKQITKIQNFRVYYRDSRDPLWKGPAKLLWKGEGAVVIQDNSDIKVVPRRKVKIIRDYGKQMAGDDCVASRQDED

With `O=C(/C=C/c1ccc(O)c(O)c1)CC(=O)/C=C/c1ccc(O)c(O)c1`, the IC50 in assay [1] stood at 3.1 µM; in assay [2] it was 6 µM.
On the same counts, the results for `COc1ccc(/C=C/C(=O)CC(=O)/C=C/c2ccc(OC)cc2)cc1` are more than 300 µM and more than 300 µM.
Consider `O=C(/C=C/c1ccc(O)cc1)CC(=O)/C=C/c1ccc(O)cc1` [BISDEMETHOXYCURCUMIN], for which the half-inhibitory concentration (IC50) in assay [1] was 80 µM; in assay [2], 120 µM.
As for `COc1cc(CCC(=O)CC(=O)CCc2ccc(O)c(OC)c2)ccc1O` [TETRAHYDROCURCUMIN], the IC50 in assay [1] and in assay [2] was more than 300 µM each time.
With `COc1cc(/C=C/C(=O)CC(=O)/C=C/c2ccc(O)c(O)c2)ccc1O`, the IC50 was 9 µM in assay [1] and 18 µM in assay [2].
For the molecule `O=C(/C=C/c1ccc(O)c(O)c1)O[C@H](Cc1ccc(O)c(O)c1)C(=O)O` [ROSMARINIC ACID], the IC50 in assay [1] was found to be 4 µM; in assay [2], 9 µM.
On the same counts, the results for `COc1cc(/C=C/C(=O)CC(=O)/C=C/c2ccc(O)c(OC)c2)ccc1O` [CURCUMIN] are 140 µM and 150 µM.
For `COc1cc(/C=C/C(O)=C/C(=O)/C=C/c2ccc(O)cc2)ccc1O` [DEMETHOXYCURCUMIN], the figures for the IC50 in assay [1] and in assay [2] were 120 µM and 140 µM, respectively.
As for `O=C(/C=C/c1ccccc1)CC(=O)/C=C/c1ccccc1`, the IC50 in assay [1] and in assay [2] was more than 300 µM in each case.

(Values after ChEMBL document CHEMBL1130151, “Curcumin analogs with altered potencies against HIV-1 integrase as probes for biochemical mechanisms of drug action” (J Med Chem, 1997).)
